Measurements published in ChEMBL document CHEMBL4118150, “2-Methylacrylamide as a bioisoster of thiourea group for 1,3-dibenzylthioureido TRPV1 receptor antagonists” (Bioorg Med Chem Lett, 2018).
Blank lines part the entries; values can stand above or below the compound they belong to.

Tests used:
[1] = target: T1, Transient receptor potential cation channel subfamily V member 1 (Rattus norvegicus, UniProt O35433); test: Agonist activity at TRPV1 in neonatal rat DRG neurons assessed as increase in calcium influx after 10 mins in presence of 45Ca2+ by Beckman CP scintillation counting method
How it was run: (§1)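 45Ca2+ uptake in cultured spinal sensory neurons from neonatal rat. Antagonist mode: derivatives were tested against 0.5 μM capsaicin, and IC50 is the concentration that cuts the capsaicin response by 50%. Agonist mode: EC50 is the concentration giving 50% of the maximal response. Values were estimated from at least 3 replicates at each concentration.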

[2] = target: T1, Transient receptor potential cation channel subfamily V member 1; test: Antagonist activity at TRPV1 in neonatal rat DRG neurons assessed as inhibition of capsaicin-induced intracellular calcium after 10 mins in presence of 45Ca2+ by Beckman CP scintillation counting method; format: cell-based; how it was run: as §1
[3] = target: Transient receptor potential cation channel subfamily V member 1 (Rattus norvegicus) (UniProt O35433); test: Potency index, ratio of IC50 for ATC-120 to IC50 for test compound for antagonist activity at TRPV1 in neonatal rat DRG neurons
Transient receptor potential cation channel subfamily V member 1 (Rattus norvegicus), sequence (O35433 whole entry): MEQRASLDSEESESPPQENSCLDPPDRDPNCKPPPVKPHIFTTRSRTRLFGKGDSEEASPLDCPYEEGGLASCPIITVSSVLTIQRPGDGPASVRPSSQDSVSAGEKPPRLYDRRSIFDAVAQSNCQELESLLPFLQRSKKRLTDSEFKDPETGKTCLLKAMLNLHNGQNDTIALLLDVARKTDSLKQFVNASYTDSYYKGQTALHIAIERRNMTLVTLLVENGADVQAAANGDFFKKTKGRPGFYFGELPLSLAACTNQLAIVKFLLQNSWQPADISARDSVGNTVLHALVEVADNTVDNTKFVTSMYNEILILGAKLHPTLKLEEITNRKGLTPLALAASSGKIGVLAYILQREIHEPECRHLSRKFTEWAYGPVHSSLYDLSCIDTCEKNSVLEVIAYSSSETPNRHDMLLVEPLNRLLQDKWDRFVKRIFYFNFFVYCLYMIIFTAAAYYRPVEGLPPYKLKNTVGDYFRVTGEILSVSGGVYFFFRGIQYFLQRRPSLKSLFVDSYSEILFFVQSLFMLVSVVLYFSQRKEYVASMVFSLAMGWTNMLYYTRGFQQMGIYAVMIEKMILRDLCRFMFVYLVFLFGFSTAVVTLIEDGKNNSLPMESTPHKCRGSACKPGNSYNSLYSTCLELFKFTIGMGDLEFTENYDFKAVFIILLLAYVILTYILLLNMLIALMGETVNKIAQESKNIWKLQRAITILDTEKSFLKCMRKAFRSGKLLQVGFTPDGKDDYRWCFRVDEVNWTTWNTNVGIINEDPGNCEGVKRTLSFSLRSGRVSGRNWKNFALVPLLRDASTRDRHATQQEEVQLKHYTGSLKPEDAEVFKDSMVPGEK

T1 sequence (O35433 whole entry): as above

SMILES: C[C@@H](NC(=O)NCc1ccc(C(C)(C)C)cc1)c1ccc(NS(C)(=O)=O)cc1
EC50 [1]: > 100 µM
IC50 [2]: 680 nM

SMILES: C[C@@H](N/C(COc1ccc(C(C)(C)C)cc1)=N/C#N)c1ccc(NS(C)(=O)=O)cc1
EC50 [1]: > 100 µM

SMILES: C[C@@H](NC(=O)COc1ccc(C(C)(C)C)cc1)c1ccc(NS(C)(=O)=O)c(F)c1
EC50 [1]: > 100 µM

SMILES: C[C@@H](NC(=O)/C=C/c1ccc(C(C)(C)C)cc1)c1ccc(NS(C)(=O)=O)cc1
EC50 [1]: > 100 µM
IC50 [2]: 160 nM

SMILES: C[C@@H](NC(=S)COc1ccc(C(C)(C)C)cc1)c1ccc(NS(C)(=O)=O)cc1
EC50 [1]: > 100 µM

SMILES: CC(Cc1ccc(C(C)(C)C)cc1)C(=O)N[C@H](C)c1ccc(NS(C)(=O)=O)cc1 (mixture of isomers)
EC50 [1]: > 100 µM
IC50 [2]: 270 nM

SMILES: C/C(=C\c1ccc(C(C)(C)C)cc1)C(=O)N[C@H](C)c1ccc(NS(C)(=O)=O)cc1
EC50 [1]: > 100 µM

SMILES: C[C@@H](NC(=S)NCc1ccc(C(C)(C)C)cc1)c1ccc(NS(C)(=O)=O)cc1
EC50 [1]: > 100 µM

SMILES: C[C@@H](NC(=S)/C=C/c1ccc(C(C)(C)C)cc1)c1ccc(NS(C)(=O)=O)cc1
EC50 [1]: > 100 µM
IC50 [2]: 5000 nM

Further lines, results first:

EC50 [1]: > 100 µM
IC50 [2]: 300 nM
SMILES: C[C@@H](NC(=S)CCc1ccc(C(C)(C)C)cc1)c1ccc(NS(C)(=O)=O)cc1

EC50 [1]: > 100 µM
SMILES: C[C@@H](NC(=O)COc1ccc(C(C)(C)C)cc1)c1ccc(NS(C)(=O)=O)cc1

EC50 [1]: > 100 µM
SMILES: C/C(=C\c1ccc(C(C)(C)C)cc1)C(=O)N[C@H](C)c1ccc(NS(C)(=O)=O)c(F)c1

EC50 [1]: > 100 µM
IC50 [2]: 240 nM
SMILES: C[C@@H](NC(=O)CCc1ccc(C(C)(C)C)cc1)c1ccc(NS(C)(=O)=O)cc1

EC50 [1]: > 100 µM
SMILES: C[C@@H](NC(=O)C#Cc1ccc(C(C)(C)C)cc1)c1ccc(NS(C)(=O)=O)cc1

EC50 [1]: > 100 µM
Ratio IC50 [3]: 2
SMILES: C=Cc1cc([C@@H](C)NC(=O)/C(C)=C/c2ccc(C(C)(C)C)cc2)ccc1NS(C)(=O)=O
